# The list is not random: actives were taken first. Their share in the collection is about 6.7%.
# PREPL inhibitor – PREPL enzyme inhibitors, primary screen, biochemical, fluorescence polarization; recombinant PREPL, fluorescence polarization activity-based probe; Prolyl endopeptidase-like (Homo sapiens), Q4J6C6; inhibition, % at 5.96 µM; AID 2751, 2010; 320,000 compounds, 0.68% hits; in the data active = inhibition above about 43%;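 note: 0% = enzyme with DMSO and 100% = wells lacking enzyme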
# Target sequence (Q4J6C6 whole entry, looked up): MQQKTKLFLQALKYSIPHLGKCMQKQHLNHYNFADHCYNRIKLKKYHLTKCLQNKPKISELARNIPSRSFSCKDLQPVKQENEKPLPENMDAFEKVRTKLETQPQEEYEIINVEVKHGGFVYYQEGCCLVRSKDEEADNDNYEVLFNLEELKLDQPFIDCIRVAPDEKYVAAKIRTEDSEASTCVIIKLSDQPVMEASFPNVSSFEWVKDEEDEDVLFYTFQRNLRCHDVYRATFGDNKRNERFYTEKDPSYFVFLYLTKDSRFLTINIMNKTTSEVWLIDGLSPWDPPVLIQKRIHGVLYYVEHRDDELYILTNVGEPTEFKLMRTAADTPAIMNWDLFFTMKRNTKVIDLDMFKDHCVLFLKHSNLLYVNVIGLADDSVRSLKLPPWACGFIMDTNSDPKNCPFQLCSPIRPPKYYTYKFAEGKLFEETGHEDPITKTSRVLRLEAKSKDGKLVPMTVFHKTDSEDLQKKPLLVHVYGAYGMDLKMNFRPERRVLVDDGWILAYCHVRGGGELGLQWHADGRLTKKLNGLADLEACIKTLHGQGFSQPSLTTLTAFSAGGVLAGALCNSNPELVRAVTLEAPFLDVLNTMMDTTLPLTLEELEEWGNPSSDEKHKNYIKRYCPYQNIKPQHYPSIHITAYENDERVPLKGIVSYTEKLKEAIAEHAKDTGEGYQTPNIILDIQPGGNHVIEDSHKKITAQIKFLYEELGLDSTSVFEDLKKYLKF
# CHOP inhibitor – inhibitors of CHOP promoter induction, primary screen, cell-based, unfolded protein response, luciferase reporter; AID 2732, 2010; inhibition, % at 10 µM; 220,000 compounds, 3.8% hits; CHO-K1 CHOP-promoter luciferase, tunicamycin-induced, 15-18 h;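 active = compounds that reduced the stress-induced luciferase reporter signal by more than about 70% of percent inhibition, limit read from the data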;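 note: 0% = tunicamycin plus vehicle and 100% = wells without tunicamycin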
# CSC inhib – cancer stem cell viability inhibitors, primary screen, luminescence; cancer stem cell-like cells viability; inhibition, % at 7.5 µM; 300,000 compounds, 1.1% hits; AID 2717, 2010; in the data active = inhibition above about 75%; inconclusive = no clear call, values can overlap the other calls; tested in HMLE shEcad cells
# Beta apoptosis – inhibitors of cytokine-induced beta cell apoptosis, primary screen, luminescence. INS-1E cytokine-induced death, ATP luminescence, 48 h; percent of positive-control rescue, neutral wells zero. 300,000 compounds, 0.8% hits. protection from apoptosis, % (test concentration not listed). AID 435005, 2010;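 active = Every replicate reaches about 75%, or at least half do and their mean reaches it too, limit read from the data; inconclusive = At least half of replicates reach the limit but their mean does not; inactive = Under half of replicates reach the limit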;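 note: 0% = cytokine-treated negative control wells and 100% = positive control rescue; higher means more ATP so stronger rescue from cytokine killing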
# NR3A LBD binder – binders of NR3A ligand-binding domain, primary screen, biophysical, differential scanning fluorimetry, uHTS | 340,000 compounds, 2.5% hits | NR3A LBD differential scanning fluorimetry, Tm shift; 0% = protein alone, 100% = glycine-bound protein | Glutamate receptor ionotropic, NMDA 3A (GRIN3A) ligand-binding domain | Tm shift relative to glycine control, % at 25 µM;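 active = melting temperature shift of at least 10% of the positive control shift, at one fixed dose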
# T cruzi inh – inhibitors of intracellular T. cruzi growth, primary screen, luminescence, NIH3T3 host cells; T. cruzi beta-gal in NIH3T3, 90 h; 300,000 compounds, 1.4% hits; inhibition, % (no concentration beside the values);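 active = mean inhibition across valid replicates above about 55%, limit read from the data; inconclusive = mean below that limit but half or more replicates reach it; inactive = mean below it, under half of replicates reach it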;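 note: signal also drops with host cell toxicity which is not excluded here; 0% = plate median of DMSO wells and 100% = zero luminescence signal; higher percent means less beta-gal luminescence so fewer parasites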
#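 assay system = mouse NIH/3T3 fibroblasts infected with β-gal-expressing T. cruzi Tulahuen C4 | input = 5,000 NIH/3T3 host cells per well | buffer or medium = DMEM plus 2% FBS | timing = 3 h host attachment, then at least 90 h co-culture | measured by = GalScreen luminescence, 60 min | evaluation = luminescence reflecting intracellular parasite burden, expressed as percent inhibition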
# CHOP confirm – retest of CHOP induction inhibitors, confirmation, cell-based; shares compounds with CHOP inhibitor; CHO-CHOP promoter luciferase reporter, tunicamycin-induced, luminescence; inhibition, % at 10 µM; 2,100 compounds, 45% hits;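 active = mean of three repeat readings of reporter signal inhibition above a set limit, cut at about 70% in these data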;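 note: 0% = tunicamycin plus vehicle and 100% = wells lacking tunicamycin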
# Numbers without * were called inactive; ? = inconclusive; . = no result shown.
SMILES,PREPL inhibitor,CHOP inhibitor,CSC inhib,Beta apoptosis,NR3A LBD binder,T cruzi inh,CHOP confirm
CCOC(=O)Cc1csc(NS(=O)(=O)c2ccc(OC)cc2)n1,18.3,41.5,17.0,4.4,-1.4,-7.5,.
Nc1nc(SCc2ccc(Cl)cc2Cl)nc2nc3c(cc12)CCCC3,-7.6,103.3*,23.2,13.5,-3.4,26.2,-37.5
O=C(N/N=C/C(Br)=C/c1ccccc1)c1cc(-c2ccco2)[nH]n1,-0.4,103.3*,66.5,2.6,22.2*,-43.1,8.2
CC1=C(C(=O)OC2CCCC(C)C2)C(c2ccccc2)NC(=O)N1 (centres undefined),12.2,.,-5.3,0.7,-3.8,-5.1,.
Cc1ccccc1NC1=C/C(=N\S(=O)(=O)c2cccs2)c2ccccc2C1=O,33.4,106.7*,-8.4,98.1*,-3.5,57.5*,-13.0
O=C(Nc1cccc(Cl)c1)c1ccc(-n2cncn2)c([N+](=O)[O-])c1,19.3,17.4,1.5,-8.3,-4.7,3.4,.
O=S(=O)(Nc1ccc(Cc2ccncc2)cc1)c1ccc(Cl)c(Cl)c1,-8.9,102.6*,.,5.6,-2.0,1.9,53.9
Cc1cc(Sc2nc(N)ncc2[N+](=O)[O-])ncn1,7.0,105.9*,15.3,-13.5,-2.5,61.3*,26.1
O=[N+]([O-])c1ccc(/C=N/N=C/c2ccc([N+](=O)[O-])o2)o1,.,108.2*,.,.,1.6,.,134.5*
CCOc1cccc(N2C(=O)CC(NNC(=O)c3ccc(Br)o3)C2=O)c1 (centres undefined),10.3,11.2,-4.4,-2.4,-1.1,-9.0,.
CC1CCCCN1C(=O)c1ccc(C(=O)c2ccccc2)cc1 (centres undefined),5.0,.,6.6,5.8,0.4,.,.
C=CCn1c(C)nnc1SCC(=O)Nc1ccccc1C(=O)NC1CC1,.,.,.,.,0.2,.,.
O=C(CNc1cccc(S(=O)(=O)N2CCCC2)c1)Nc1cccc(C(F)(F)F)c1,6.5,.,-16.6,3.5,-3.0,.,.
O=C(NNc1ccc(C2CCCCC2)cc1)C(O)(c1ccccc1)c1cccs1 (centres undefined),-4.3,106.2*,.,9.1,3.6,33.0,-2.8
Cc1ccc(NC(=O)c2ccc(C(=O)c3ccccc3)cc2)nc1,1.0,.,7.8,-10.2,3.4,5.3,.
COc1ccc(CCNC(=O)c2nnn(-c3ccc4c(c3)OCCO4)c2N)cc1OC,7.1,96.8*,-11.3,0.7,0.1,-11.4,83.6*
C[C@H](NC(=O)c1[nH]cnc1C(=O)Nc1ccc(CNC(=O)OC(C)(C)C)cc1)C(=O)OC(C)(C)C,2.7,98.1*,50.6,5.8,-10.2,36.1,78.1*
O=[N+]([O-])c1ccc2cn(-c3ccccc3)nc2c1,12.4,-13.6,.,4.4,-0.4,1.5,.
Cc1cccc2cc(C#N)c(NCCCNS(=O)(=O)c3ccc(Cl)cc3)nc12,-4.2,103.6*,5.1,-4.8,4.3,21.4,53.6
C/C=C/C=N/Nc1nc(-c2ccc([N+](=O)[O-])cc2)cs1,9.6,97.7*,29.4,-1.0,-1.6,22.3,-9.1
CN(C)c1ccc(/C=C/c2ccc3c4ccccc4ccc3[n+]2-c2ccccc2)cc1,.,107.7*,.,.,4.6,.,123.1*
COc1ccc(OC)c(NC(=O)C2CCN(S(=O)(=O)c3ccc4c(c3)CC(C)N4C(C)=O)CC2)c1 (centres undefined),8.2,.,-7.1,-0.6,0.3,11.9,.
CC1(c2ccccc2)NC(=O)N(CC(=O)Nc2ccc(N3CCOCC3)cc2)C1=O (centres undefined),0.2,.,-13.5,0.1,-0.2,.,.
CC(=O)Oc1oc(-c2ccccc2)nc1/C=N/c1ccccn1,5.3,100.6*,-7.1,-6.0,2.1,-14.0,-42.0
COCCCNC(=S)NNC(=O)c1cc(Cl)c(O)c(Cl)c1,3.7,-18.3,1.6,-5.4,0.3,-8.7,.
CCOc1ccccc1OCCC(=O)NNC(=O)Cn1nc(C)cc1C,-0.1,.,-4.5,-6.7,0.6,-5.5,.
Cc1cc(OCC(=O)NCCCN2CCCC2=O)c2c(C)c(C)c(=O)oc2c1,-0.1,.,-15.4,-0.9,-1.0,-13.7,.

# Source: PubChem BioAssay
